Assay results as given in publication PMC5563391 (Investigational new drugs, 2015).

Tests used:
[1] = Phase 1 pharmacokinetics of ilorasertib in plasma; assay type: in vivo, human; conditions: for AUC(0-t) / half-life / AUC(0-inf): human, plasma, po; for half-life: 480 mg, t1/2, arm B, oral twice weekly
How it was run: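 Arm A patients took oral test compound once weekly, in the morning, on days 1, 8 and 15 of 28-day cycles, at 10–690 mg. Plasma was sampled intensively up to 72 h after dosing on days 1 and 15. Noncompartmental analysis gave Cmax, Tmax, t½, AUCt and AUC∞, plus dose-normalized values. Results are summarized by dose level as mean ± SD, with individual values where N=1.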

[2] = test system: placental growth factor (PlGF); experiment: Placental growth factor concentration, biomarker of VEGF receptor inhibition; assay type: in vivo, human; conditions: arm A
How it was run: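 Arm A patients received oral test compound once weekly on days 1, 8 and 15 of 28-day cycles, at 10–690 mg. At designated time points after the first dose, blood for PlGF measurement was collected together with pharmacokinetic samples. The change from baseline in PlGF was assessed against dose.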

[3] = test system: patients with advanced hematologic malignancies; experiment: Clinical response; assay type: in vivo, human
How it was run: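 Patients received the test compound in one of four arms, each on a 28-day cycle. Arm A took it orally once weekly on days 1, 8 and 15, and arm B orally on days 1, 2, 8, 9, 15 and 16. Arm C added IV or SC azacitidine on days 1–7 to the once-weekly oral schedule. Arm D received it IV on days 1, 8 and 15. Response used revised International Working Group criteria, or NCCN guidelines for CML.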

[4] = test system: patients with hematologic malignancies; experiment: Phase 1 safety and tolerability; assay type: in vivo
How it was run: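 Four arms each ran 28-day cycles: oral once weekly (A), oral twice weekly (B), oral once weekly with IV/SC azacitidine on days 1–7 (C), and IV once weekly (D). Dose escalation followed a modified continual reassessment method, with MTD defined as a 30% DLT rate by logistic regression. Toxicity was graded continuously by CTCAE v4.0, with labs, ECG, MUGA/echocardiogram and vital signs monitored.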

[5] = test system: peripheral blood mononuclear cells; experiment: Cell cycle analysis by flow cytometry; assay type: in vivo, human; conditions: arm A
How it was run: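 Adults with hematologic malignancies received oral test compound once weekly on days 1, 8 and 15 of 28-day cycles, at doses from 10 to 690 mg. Blood for pharmacodynamics was drawn alongside pharmacokinetic samples. Peripheral blood mononuclear cells were analysed by flow cytometry for the percentage of cells with 2N, 4N or >4N DNA. Only patients with enough cycling cells at baseline were evaluable.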

Question: For `Nc1ncc(-c2cnn(CCO)c2)c2scc(-c3ccc(NC(=O)Nc4cccc(F)c4)cc3)c12` [Ilorasertib], which AUC(0-t) ([1]; 440 mg) is on record?
Answer: Its AUC(0-t) is 13500 ± 7520 ng·h/mL.

Question: And the half-life ([1]; day 1, N=7)?
Answer: Its half-life is 14.9 ± 3.2 h.

Question: And the half-life ([1]; day 15, N=7)?
Answer: The half-life was 15.3 ± 5.1 h.

Question: What about the AUC(0-inf) ([1]; 540 mg) of the same compound?
Answer: Its AUC(0-inf) is 6010 ± 1230 ng·h/mL.

Question: And the AUC(0-t) ([1]; 540 mg, AUC0–24, arm A, oral once weekly, first dose, N=3, mean ± SD)?
Answer: The AUC(0-t) was 5800 ± 1080 ng·h/mL.

Question: And the AUC(0-inf) ([1]; 640 mg)?
Answer: Its AUC(0-inf) is 20300 ± 15000 ng·h/mL.

Question: And the AUC(0-t) ([1]; 640 mg, AUC0–24, arm A, oral once weekly, first dose, N=6, mean ± SD)?
Answer: The AUC(0-t) was 19700 ± 14800 ng·h/mL.

Question: And the AUC(0-inf) ([1]; 690 mg)?
Answer: The AUC(0-inf) was 8460 ng·h/mL.

Question: And the “renal excretion of ilorasertib as the parent drug” value ([1]; in vivo)?
Answer: Its value is “negligible”.

Question: And the “dose proportionality of Cmax and AUC∞” value ([1]; oral, 80- to 690-mg dose range)?
Answer: The value was “generally dose proportional”.

Question: What about the “increase in PlGF” value ([2]; after the first dose, dose range 10 to 690 mg) of the same compound?
Answer: Its value is ≥ 2 fold.

Question: And the “relationship between dose and the magnitude of change in PlGF” value [2]?
Answer: The value was “no apparent relationship”.

Question: And the “patients with a best response of stable disease” value ([3]; 52 patients)?
Answer: Its value is “Twelve”.

Question: And the “patients with an objective response” value ([3]; AML patients, among 52 patients)?
Answer: Its value is 3.

Question: What about the “patients with CR with incomplete blood count recovery (CRi)” value ([3]; AML, arm A, 640 mg, end of cycle 1) of the same compound?
Answer: Its value is 1.

Question: What about the “patients with complete response (CR)” value ([3]; AML, arm A, 690 mg, end of cycle 8) of the same compound?
Answer: Its value is 1.

Question: And the “patients with partial response” value ([3]; AML, arm B, 480 mg, end of cycle 2)?
Answer: The value was 1.

Question: And the “patients reporting grade 3 or 4 adverse events” value ([4]; 42 of 52 patients)?
Answer: The value was 80.8%.

Question: What about the “patients reporting at least 1 treatment-emergent adverse event” value ([4]; 51 of 52 patients) of the same compound?
Answer: Its value is 98.1%.

Question: And the “grade 3/4 adverse event: anemia” value ([4]; 52 patients, all arms)?
Answer: The value was 13.5%.

Question: What about the “grade 3/4 adverse event: hypertension” value ([4]; 52 patients, all arms) of the same compound?
Answer: Its value is 28.8%.

Question: What about the “grade 3/4 adverse event: hypokalemia” value ([4]; 52 patients, all arms) of the same compound?
Answer: The value was 15.4%.

Question: What about the “grade 3/4 adverse event: hypophosphatemia” value ([4]; 52 patients, all arms) of the same compound?
Answer: The value was 11.5%.

Question: And the “grade 3 or 4 adverse events related to ilorasertib: hypertension” value ([4]; 52 patients, all arms)?
Answer: Its value is 17.3%.

Question: What about the “grade 3 or 4 adverse events related to ilorasertib: pancreatitis” value ([4]; 52 patients, all arms) of the same compound?
Answer: Its value is 3.8%.

Question: What about the “grade 3 or 4 adverse events related to ilorasertib: proteinuria” value ([4]; 52 patients, all arms) of the same compound?
Answer: Its value is 3.8%.

Question: What about the “Treatment-emergent adverse events, any grade: Anemia” value ([4]; all arms, N=52) of the same compound?
Answer: Its value is 7 (13.5) n (%).

Question: What about the “Treatment-emergent adverse events, any grade: Any event” value ([4]; all arms, N=52) of the same compound?
Answer: Its value is 51 (98.1) n (%).

Question: What about the “Treatment-emergent adverse events, any grade: Arthralgia” value ([4]; all arms, N=52) of the same compound?
Answer: The value was 8 (15.4) n (%).

Question: And the “Treatment-emergent adverse events, any grade: Bone pain” value ([4]; all arms, N=52)?
Answer: The value was 8 (15.4) n (%).

Question: What about the “Treatment-emergent adverse events, any grade: Decreased appetite” value ([4]; all arms, N=52) of the same compound?
Answer: Its value is 8 (15.4 n (%).

Question: What about the “Treatment-emergent adverse events, any grade: Diarrhea” value ([4]; all arms, N=52) of the same compound?
Answer: The value was 23 (44.2) n (%).

Question: And the “Treatment-emergent adverse events, any grade: Epistaxis” value ([4]; all arms, N=52)?
Answer: Its value is 7 (13.5) n (%).

Question: And the “Treatment-emergent adverse events, any grade: Fatigue” value ([4]; all arms, N=52)?
Answer: The value was 11 (21.2) n (%).

Question: What about the “Treatment-emergent adverse events, any grade: Headache” value ([4]; all arms, N=52) of the same compound?
Answer: The value was 8 (15.4) n (%).

Question: And the “Treatment-emergent adverse events, any grade: Hypertension” value ([4]; all arms, N=52)?
Answer: Its value is 17 (32.7) n (%).

Question: What about the “Treatment-emergent adverse events, any grade: Hypokalemia” value ([4]; all arms, N=52) of the same compound?
Answer: The value was 18 (34.6) n (%).

Question: What about the “Treatment-emergent adverse events, any grade: Hypomagnesemia” value ([4]; all arms, N=52) of the same compound?
Answer: Its value is 10 (19.2) n (%).

Question: And the “Treatment-emergent adverse events, any grade: Hypophosphatemia” value ([4]; all arms, N=52)?
Answer: Its value is 9 (17.3) n (%).

Question: What about the “Treatment-emergent adverse events, any grade: Nausea” value ([4]; all arms, N=52) of the same compound?
Answer: The value was 23 (44.2) n (%).

Question: And the “Treatment-emergent adverse events, any grade: Peripheral edema” value ([4]; all arms, N=52)?
Answer: The value was 11 (21.2) n (%).

Question: What about the “Treatment-emergent adverse events, any grade: Proteinuria” value ([4]; all arms, N=52) of the same compound?
Answer: Its value is 19 (36.5) n (%).

Question: And the “Treatment-emergent adverse events, any grade: Pyrexia” value ([4]; all arms, N=52)?
Answer: The value was 8 (15.4) n (%).

Question: What about the “Treatment-emergent adverse events, any grade: Vomiting” value ([4]; all arms, N=52) of the same compound?
Answer: Its value is 10 (19.2) n (%).

Question: And the “Treatment-emergent adverse events, grade 3/4: Acute renal failure” value ([4]; all arms, N=52)?
Answer: Its value is 3 (5.8) n (%).

Question: And the “Treatment-emergent adverse events, grade 3/4: Anemia” value ([4]; all arms, N=52)?
Answer: The value was 7 (13.5) n (%).

Question: What about the “Treatment-emergent adverse events, grade 3/4: Any grade 3/4 event” value ([4]; all arms, N=52) of the same compound?
Answer: Its value is 42 (80.8) n (%).

Question: And the “Treatment-emergent adverse events, grade 3/4: Bacteremia” value ([4]; all arms, N=52)?
Answer: The value was 3 (5.8) n (%).

Question: What about the “Treatment-emergent adverse events, grade 3/4: Febrile neutropenia” value ([4]; all arms, N=52) of the same compound?
Answer: Its value is 4 (7.7) n (%).

Question: And the “Treatment-emergent adverse events, grade 3/4: Fungal pneumonia” value ([4]; all arms, N=52)?
Answer: Its value is 4 (7.7) n (%).

Question: What about the “Treatment-emergent adverse events, grade 3/4: Hypertension” value ([4]; all arms, N=52) of the same compound?
Answer: Its value is 15 (28.8) n (%).

Question: What about the “Treatment-emergent adverse events, grade 3/4: Hypokalemia” value ([4]; all arms, N=52) of the same compound?
Answer: Its value is 8 (15.4) n (%).

Question: What about the “Treatment-emergent adverse events, grade 3/4: Hypophosphatemia” value ([4]; all arms, N=52) of the same compound?
Answer: The value was 6 (11.5) n (%).

Question: And the “Treatment-emergent adverse events, grade 3/4: Hypotension” value ([4]; all arms, N=52)?
Answer: The value was 3 (5.8) n (%).

Question: And the “Treatment-emergent adverse events, grade 3/4: Pneumonia” value ([4]; all arms, N=52)?
Answer: The value was 4 (7.7) n (%).

Question: And the “Treatment-emergent adverse events, grade 3/4: Proteinuria” value ([4]; all arms, N=52)?
Answer: Its value is 4 (7.7) n (%).

Question: And the “Treatment-emergent adverse events, grade 3/4: Sepsis” value ([4]; all arms, N=52)?
Answer: Its value is 3 (5.8) n (%).

Question: What about the DLTs ([4]; arm A, PO once weekly monotherapy, 640 mg, 6 patients) of the same compound?
Answer: Its DLTs is “Grade 3 pancreatitis ^a”.

Question: What about the “recommended phase 2 dose (RPTD)” value ([4]; arm A, oral monotherapy once weekly) of the same compound?
Answer: Its value is 540 mg.

Question: What about the DLTs ([4]; arm B, 320 or 480 mg twice weekly) of the same compound?
Answer: The DLTs was “No DLTs”.

Question: What about the “recommended phase 2 dose (RPTD)” value ([4]; arm B, oral monotherapy twice weekly) of the same compound?
Answer: Its value is 480 mg.

Question: What about the DLTs ([4]; arm D, IV once weekly, 32 mg) of the same compound?
Answer: Its DLTs is “No DLTs”.

Question: And the “association between ilorasertib dose and cell cycle arrest” value [5]?
Answer: The value was “No association”.

Question: What about the “increase in the number of cells with 4N DNA and polyploidy” value ([5]; 9 patients with sufficient cycling cells at baseline) of the same compound?
Answer: Its value is ≥ 2 fold.
